# An excerpt weighted towards active compounds, which were near 2.1% of everything screened.
# ABCG2 inh: ABCG2 efflux pump inhibitors, primary screen, multiplex with ABCB1, IgMXP3 cells, flow cytometry. 0.1% of 190,000 active. JC-1 efflux. Broad substrate specificity ATP-binding cassette transporter ABCG2 (Homo sapiens), Q9UNQ0. inhibition, % at 6.6 µM;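 active means inhibition above 80%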;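 further: 0% = DMSO and 100% = nicardipine control wells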
#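 Times: 10 min at 25 °C | Test system: Two drug-resistant human cell lines, ABCG2 and ABCB1 | Quantity: 3 million cells/mL final, two lines in 1:1 ratio | Signal: Flow cytometry, 530 nm JC-1 signal | Dosing: Compound at 6.6 µM | Controls: Nicardipine and DMSO wells | Reagent: JC-1 as fluorescent efflux pump substrate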
# ABCB1 block: ABCB1 efflux pump inhibitors, primary screen, cell-based, multiplex, flow cytometry, ABCG2 counter-screen; 0.067% of 190,000 active; CCRF-Adr cells, JC-1 efflux; inhibition, % at 6.6 µM; AID 1326, 2008; ATP-dependent translocase ABCB1 (Homo sapiens), P08183; in the data active means inhibition above about 40%;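 further: 0% = vehicle and 100% = reference inhibitor; higher value means more JC-1 retained so stronger ABCB1 efflux block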
# Arbovirus inh: antivirals against arbovirus infection, primary screen, cell-based, full library, 10K replicate subset; AID 1251, 2008; arbovirus infection cell-based antiviral screen; 0.37% of 200,000 active; inhibition, % at 10 µM; in the data active means inhibition above about 30%
# bCat nuc transl: modulators of beta-catenin nuclear translocation, primary screen, imaging, HeLa cells, immunofluorescence, high-content; AID 1665, 2009; 0.3% of 190,000 active; nuclear translocation activity, % at 5 µM;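 active means nuclear translocation activity above 50% at 5 µM, with a well cell count of 50 or more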;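 further: per-cell ratio of nuclear to cytoplasmic median beta-catenin stain intensity; plate controls were DMSO negative control for no effect and GSK-3 inhibitor IX positive control for full effect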
#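 Signal – beta-catenin immunofluorescence imaging with DAPI · Test system – human HeLa cell line · Dosing – 5 µM primary single dose, 0.1% DMSO, 0.02–20 µM confirmation series · Measure – % activation, nuclear-to-cytoplasmic median beta-catenin signal ratio per cell · Incubation – 24 h compound exposure at 37°C, 5% CO2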
# Autophagy HCS: autophagy modulators in MEF cells, primary screen, imaging, high-content, MEF GFP-LC3; MEF GFP-LC3 puncta imaging; test concentration mostly 10 µM; calls only at 10 µM (by protocol); 0.98% of 190,000 active; AID 463193, 2010;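 active means percentage of spot-positive cells more than 3 SD above its plate mean, without a fluorescence outlier flag or 80% toxicity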;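 further: spot-positive cell cutoff set from DMSO-treated cells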
# MT stabilizer: microtubule stabilizers in HeLa cells, primary screen, imaging, high-content imaging. AID 2205, 2009. 0.83% of 200,000 active. % tubulin-high responders, % at 10 µM. HeLa tubulin immunostaining HCS, 24 h; share of cells brighter than vehicle mean+2SD;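 active means plate Z-score above 3 for both tubulin-high and condensed-nucleus cell shares, with cell loss under 80%, at 10 µM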;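 further: anti alpha tubulin signal scored within the nucleus-defined area of each cell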
# An asterisk follows results filed as active; i = inactive; nt = no result shown; + = active, no number.
SMILES,ABCG2 inh,ABCB1 block,Arbovirus inh,bCat nuc transl,Autophagy HCS,MT stabilizer
CC(C(=O)Nc1sc2c(c1C#N)CCCCC2)N1C(=O)c2ccccc2C1=O (stereo not given),9,1,-7,-1,i,3
COc1cccc(/C=N\n2c(C)nnc2C)c1OC,2,0,-1,-2,i,4
CN(CCO)CC(O)Cn1cnc2c1c(=O)n(C)c(=O)n2C (stereo not given) (tested in a mixture with another compound),2,1,12,nt,i,5
Cc1cccc(C(=O)Nc2sc(C)c(-c3ccccc3)c2C#N)c1,-1,0,15,0,i,4
O=C(c1ccccc1O)N1N=C(c2ccccc2)CC1(O)C(F)(F)F (stereo not given),3,-1,-10,-1,i,3
CCc1nnc(NC(=O)C2COc3ccccc3O2)s1 (stereo not given),3,0,5,-1,i,2
CCN1CC(CN(C)Cc2nc(-c3ccc(C(F)(F)F)cc3)no2)CC1=O (stereo not given),1,0,11,57*,i,2
O=C(NC(=S)Nc1ccc(Cl)cn1)C(c1ccccc1)c1ccccc1,0,0,-14,1,i,36*
c1ccc2c(N3CCOCC3)nc(N3CCOCC3)nc2c1,1,0,1,-3,i,5
CCCCc1[nH]nc2c1C1(C(=O)N(CC)c3ccccc31)C(C#N)=C(N)O2 (stereo not given),1,0,9,-2,i,5
CC(C)(C)NC(=O)NC(=O)COc1ccccn1,1,0,4,-1,i,2
O=C1N/C(=N\N=C\c2cccs2)SC1Cc1cccc(Cl)c1Cl (stereo not given),-4,-1,-22,60*,i,13
Clc1cccc(N2CCN(Cc3nc(-c4ccccc4)no3)CC2)c1,1,0,33*,1,nt,3
CCN(CC)c1ccc2c(C)c(Cl)c(=O)oc2c1,20,1,6,1,i,4
Cc1cc(NC(=O)COc2ccccc2)n(-c2ccccc2)n1,0,-2,4,0,i,4
COC(=O)C1=C(C)N(C)C(=S)NC1c1c(OC)ccc2ccccc12 (stereo not given),1,2,10,0,+,4
COc1cc(C2C(C#N)=C(N)Oc3cc(O)ccc32)cc2c1OCO2 (stereo not given),2,1,-16,3,i,16*
Cc1[nH]c(=O)[nH]c(=O)c1CSc1nnc([C@H](CC(C)C)NC(=O)OC(C)(C)C)o1,-2,-2,15,-7,i,6
O=C(NCc1ccccn1)C1CCCN(S(=O)(=O)c2ccc(Br)cc2)C1 (stereo not given),1,1,0,-3,i,4
Cc1nn(C)c(C)c1S(=O)(=O)N(CC(=O)NCc1cccs1)c1ccc(C(C)C)cc1,0,1,-3,-3,i,3
COc1cc(C(=O)N2CCCc3ccccc32)cc(OC)c1OC,2,1,-16,53*,i,39*
C=CCn1c(O)c(N=NC(=O)CNC(=O)c2ccco2)c2ccccc21,11,1,-17,-1,i,12*
CC1=C(C#N)C(c2ccccc2)C2=C(N1)c1ccccc1C2=O (stereo not given),9,0,-17,-4,i,24*
N/C(=N\c1nc2c(c(=O)[nH]1)CCCC2)Nc1ccccc1,1,0,-6,-2,i,4
S=C(Nc1ccccc1Cl)NC1CCN(Cc2ccccc2)CC1,0,0,6,-1,i,6
SMILES,ABCG2 inh,ABCB1 block,Arbovirus inh,bCat nuc transl,Autophagy HCS,MT stabilizer
Cn1c(NCCCO)nc2ccccc21,4,1,4,nt,i,2
COC(=O)c1c(NC(=O)c2ccccc2N(C)S(=O)(=O)c2ccccc2)sc2c1CCCC2,1,0,-21,2,i,22*
CC(=O)COc1cc(C)cc2oc(=O)cc(-c3ccccc3)c12,3,0,-2,0,i,3
Nc1nc(Cl)c(C=O)c(N2CCCCC2)n1,2,1,10,-2,i,2
CCCCn1c(SCc2cccc([N+](=O)[O-])c2)nc2ccsc2c1=O,20,2,34*,-4,i,2
Cc1ccc2nc(SCC(=O)Nc3cc(C(F)(F)F)ccc3N3CCOCC3)[nH]c2c1,7,2,-13,nt,i,22*
Cc1c(C(=O)Nc2ccc(Br)cc2)cnn1C,8,0,1,-4,i,3
O=c1cc(-c2ccccc2)[nH]c2nc3ccccc3n12,1,1,-27,1,i,44*
N#Cc1c(N2C(=O)Nc3ccccc3N2O)sc2c1CCCCCC2,-3,-1,35*,-5,i,3
O=C(NC(=S)Nc1cccc(Cl)c1N1CCCCC1)c1cccs1,1,0,-25,0,i,26*
O=C(Nc1ccccc1SCC1CSc2nc3ccccc3c(=O)n21)c1ccccc1 (stereo not given),-1,-3,4,-4,i,0
COc1ccc2cc(C)c3nnc(SCC(=O)Nc4nc(-c5ccccc5)cs4)n3c2c1,0,0,-11,-4,+,5
Cc1nc(CN(C)C(=O)c2ccccc2OC2CCN(S(C)(=O)=O)CC2)cs1,0,0,-4,-2,+,2
O=C1CC(c2cccnc2)c2cc3c(cc2N1)OCCO3 (stereo not given),2,0,-2,-2,i,3
O=C1CC(/C=C/c2ccccn2)=Nc2ccccc2N1,2,0,-9,0,i,7.4*
O=C(N/N=C/c1c[nH]c2ccc(Br)cc12)c1ccc2c(c1)OCO2,-1,-1,-17,73*,i,44*
Cc1nn(CC2CC2)c(=O)n1-c1ccc(F)cc1,2,1,3,2,i,3
CCOC(=O)c1[nH]c(C)c(C(=O)c2cc(F)ccc2F)c1C,11,1,-14,55*,+,13
CCCN1C(=O)c2cccc3c(N4CCCCC4)ccc(c23)C1=O,52,26,-1,-2,+,1
CCOC(=O)c1[nH]c2c(c1C)C(=O)CC(c1ccc(F)cc1)C2 (stereo not given),-2,-3,-8,76*,i,9
N#Cc1cccc(NC(=O)CSc2ccc3c4c(cccc24)C(=O)c2ccccc2-3)c1,46,26,-20,-4,+,6
